BB579 growth dn – chemicals that inhibit yeast BB579 growth in restrictive medium (lifespan-shortening candidates). inhibition, % at 10 µM. S. cerevisiae BB579 growth, OD615, 48 h. 140,000 compounds, 0.51% hits;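 active = inhibition above a set limit, 3 SD over the mean compound inhibition, cut at about 44% in these data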
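Test system: DeaD yeast strain BB579 / Buffer or medium: restrictive glucose-based CSMM-D medium / Doses: single 10 µM dose / Schedule: 4 h cell preincubation, 48 h compound exposure, 30 °C humidified / Technique: culture absorbance at 615 nm / Controls: amphotericin B positive control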
RAM inhibit – yeast RAM network inhibition | inhibition, % at 50 µM | S. cerevisiae dse1pr::URA3 reporter, 5-FOA growth OD615, 2 d; analog-sensitive cbk1-as2 kinase mutant strain | 190,000 compounds, 1.8% hits;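 active = inhibition above a set limit, 3 SD over mean compound inhibition, cut at about 8.4% in these data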;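 note: 0% = DMSO-only wells with no growth and 100% = 10 µM 1-NA-PP1 full growth; inhibition rescues growth on 5-FOA so higher OD means more RAM inhibition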
Insulin prom inh – TRM-6 insulin promoter activity inhibition. TRM-6 cells, insulin promoter-eGFP reporter, imaging; reporter expression induced with tamoxifen. inhibition, % at 2 µM. 130,000 compounds, 0.9% hits;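 active = inhibition above the mean plus 3 SD, with well images judged a real hit on visual review, cut at about 60% in these data, passing the limit was not always enough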
Insulin prom up – MIN6 insulin promoter up-regulation; MIN6 insulin promoter-GFP reporter, high-content imaging; stronger effect = higher value; 190,000 compounds, 0.3% hits; z-score at 5 µM; AID 1625;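 active = z-score above 3 at 5 µM with at least 500 cells counted in the well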
Yeast life ext – yeast lifespan extension; S. cerevisiae growth with nicotinamide, OD615; deaD strain in restrictive glucose medium; inhibition of the nicotinamide effect, % at 10 µM; 130,000 compounds, 0.68% hits; AID 775;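 active = inhibition above a set limit, placed 3 SD over the median of all compounds, cut at about 26% in these data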;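 note: 0% = nicotinamide-treated wells and 100% = cells grown without nicotinamide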
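Measured by: optical density (absorbance) at 615 nm; System: modified budding yeast, DeaD strain; Medium: restrictive CSMM-D dextrose medium; Timing: 4 h preincubation then 48 h treatment at 30 °C.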
RAM efflux-def – RAM network inhibition, efflux-deficient strain. shares compounds with RAM inhibit. S. cerevisiae efflux-deficient reporter strain, 5-FOA growth OD615, 2 days. max inhibition, %. AID 1305. 1,200 tested, under 10 active; call rule not given here;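 note: plate controls were vehicle for no effect and reference inhibitor for full effect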
Active calls of the source: *; . = no result shown. Only some compounds are listed: those with a hit (about 3% of all), similar ones and a draw of the others.

SMILES	BB579 growth dn	RAM inhibit	Insulin prom inh	Insulin prom up	Yeast life ext	RAM efflux-def
COC(=O)CCSc1cc([N+](=O)[O-])cc2c1c(C1OCCO1)nn2-c1ccccc1	-45	14*	0	0.49	12	2
CCNc1ccc(S(=O)(=O)N(C)C)cc1NCC(=O)Nc1ccccc1Cl	.	1	.	-0.9	.	.
CC(C)c1ccc(/C=C(\c2nc3ccccc3[nH]2)S(=O)(=O)c2ccccc2)cc1	-47	19*	36	-2.9	6	3
CCc1nc2ccccc2c(=O)n1NC(=O)c1c(O)c2ccccc2n(CC)c1=O	.	2	.	-0.25	.	.
CCOC(=O)c1cnc(SCCc2ccccc2)nc1N	-48	3	-31	-0.12	-16	.
CCOCCCNC(=O)/C(C#N)=C/c1ccc(-c2ccc(S(=O)(=O)N3CCOCC3)cc2)o1	-27	12*	34	0.1	0	3
Cn1nc(C(F)(F)F)c(/C=N/OC(=O)c2ccccc2Cl)c1SCc1ccccc1Cl	-30	12*	64	-0.52	7	3
CCO[C@H]1OC(C(=O)N2CCN(Cc3ccc4c(c3)OCO4)CC2)=C[C@@H](c2ccc(Br)cc2)[C@@H]1CCCO	.	0	.	0	.	.
COc1ccc(-c2nc(C#N)c(NCCCN(C)C)o2)cc1OC	-34	0	35	0.17	-18	.
COc1ccc(C(=O)Nc2cc(OC)c(Cl)cc2OC)cc1	.	11*	-18	0.12	.	3
COc1cccc(C(=O)NN2c3ccccc3CCc3ccccc32)c1	9	13*	-12	.	-3	2
NC(=S)Nc1ccc(Cl)cc1Cl	.	.	.	-0.3	.	.
COc1cc(C)ccc1OCCOc1cc(C)ccc1Cl	-34	4	-38	.	-22	.
CCOC(=O)c1cnn(-c2nc(-c3ccc(C)cc3)cs2)c1C(F)(F)F	-7	12*	46	-0.67	-8	3
CCCCC(=O)Nc1ccc(C(=O)Nc2ccc(S(=O)(=O)Nc3nccc(C)n3)cc2)cc1	-43	4	33	0.17	-3	.
COc1ccccc1NS(=O)(=O)c1ccc(N/N=C(\C)C(C)C)c([N+](=O)[O-])c1	-22	5	9	-0.62	3	.
O=C(NNS(=O)(=O)c1ccc(Br)cc1)c1cccs1	.	-1	.	-1.8	.	.
Cc1ccc(/C=C/C(=O)O)cc1S(=O)(=O)NCCCO	-46	0	-19	0.11	-19	.
Cc1cc(Br)c2c(c1)/C(=C/C(=O)c1cccs1)C(=O)N2	.	2	.	-0.02	.	.
CCOC(=O)C(=Cc1ccc(OCc2ccc([N+](=O)[O-])cc2)c(OC)c1)C(=O)OCC	-46	16*	42	1.1	-4	3
CCCSc1nc(SCC(=O)NCc2ccccc2)c2c3c(sc2n1)COC(C)(CC)C3 (stereo not given)	-8	12*	-2	-0.4	-11	2
CCOC(=O)C(C)(C)Sc1nc2c(cnn2-c2ccc(Cl)cc2)c(=O)[nH]1	-103	14*	.	2.1	4	3
CCOC(=O)N1CCN(CCC(=O)Nc2cc([N+](=O)[O-])ccc2OC)CC1	8	0	-331	-0.05	7	.
CCCc1ccc(/C=C2\C(=O)c3ccccc3C(O)=C2C(=O)OCC)cc1	-43	12*	-4	0.28	10	4
COc1ccc(CN(C)C2CCCCC2)cc1	-28	0	-30	-0.52	-11	.
SMILES	BB579 growth dn	RAM inhibit	Insulin prom inh	Insulin prom up	Yeast life ext	RAM efflux-def
COc1ccc(Cc2nnc(NS(=O)(=O)c3ccc(Cl)cc3)s2)cc1OC	.	5	.	-0.85	.	.
COc1ccc(C(=O)/C=C/c2ccc(OC)c(COc3ccc(F)cc3)c2)cc1	-33	18*	3	0	3	3
O=C(O)c1cccc(CSc2nnc(-c3ccco3)o2)c1	-32	2	-6	0.12	6	.
Nc1c(S(=O)(=O)c2ccccc2)c2nc3ccccc3nc2n1CCN1CCOCC1	-18	3	14	0.32	-4	.
Cc1cc(C(=O)Nc2nnc(C3CCCCC3)s2)no1	-8	1	-7	0.2	-6	.
CCOC(=O)c1ccc(NC(=S)N2CCSC2c2ccc(Br)cc2)cc1 (stereo not given)	-28	4	3	0.6	3	.
c1cncc(C2Nc3ccccc3-c3nc4ccccc4n32)c1 (stereo not given)	-8	1	32	-1.4	-25	.
COc1ccccc1-n1c(COc2ccccc2-c2ccccc2)nnc1SCC(=O)c1c(N)n(C)c(=O)n(C)c1=O	-50	14*	2	0.01	0	8
COc1ccc(/C=C2\SC(=S)N(c3cccnc3)C2=O)cc1	.	.	.	-0.15	.	.
COc1cccc(N/C(SCc2ccccc2C)=C(/C#N)C(=O)NCc2cccs2)c1	-66	20*	-106	-0.57	4	4
O=C(c1cccc(Cl)c1)N1CCCC(c2ccc(Cl)cc2)=N1	-33	17*	4	-0.23	-19	3
CN(C(=O)COC(=O)c1sc2ccccc2c1Cl)C1CCCCC1	-10	14*	7	0.37	6	3
COCCNc1nc(SCc2ccccc2)nc2sc3c(c12)CCC3	-37	14*	-31	0.41	-15	3
C=CCn1c(SCc2csc(C)n2)nc2sc3c(c2c1=O)CCC(C)C3 (stereo not given)	-29	15*	-106	.	.	2
Cc1cc(Br)ccc1SCC(=O)OCC(=O)NC1CCCC1	.	17*	25	-0.24	.	2
COc1ccc2c(c1)CCCC21NC(=O)N(CC(=O)NC(=O)NCc2ccccc2)C1=O (stereo not given)	.	1	.	-0.44	.	.
CCCCCOP(=O)(OCCCCC)C1(NS(=O)(=O)c2ccccc2)C=CC(=O)c2ccccc21 (stereo not given)	-1	12*	-61	-0.17	1	1
N#Cc1nc(COc2ccccc2)oc1N1CCN(c2cccc(Cl)c2)CC1	-66	12*	38	0.05	-18	3
Cc1ccc(S(=O)(=O)N2CCC(=O)N(C(COCc3cccc(C)c3)Cc3ccccc3)CC2)cc1 (stereo not given)	-13	14*	5	-0.1	20	2
CCCCSc1nc(SCC(=O)NCc2ccco2)c2c3c(sc2n1)COC(C)(CC)C3 (stereo not given)	-15	14*	-8	-2.1	-7	7
Cc1cccc(OCCSc2nc(N)cc(N)n2)c1	.	.	.	0.78	.	.
CC(C)CC1c2[nH]c3ccccc3c2CCN1CCCn1cccn1 (stereo not given)	.	1	.	0.72	.	.
COC(=O)C(Sc1nc(C)cc(C)c1C#N)c1ccccc1 (stereo not given)	-54	12*	-14	-0.2	-4	1
CCCCCCCC(=O)N/N=C(\C)c1ccc(O)cc1O	-11	-1	.	-0.15	-1	.
